Experiments:
[1] = target: Kappa-type opioid receptor (Cavia porcellus, UniProt P41144); assay: Binding affinity towards Opioid receptor kappa 1 from guinea pig brain using [3H]U-69593 as radioligand
In short: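 Uses 1 nM [3H]U69,593 with guinea pig brain membrane protein (500 µg), 12 concentrations, 50 mM Tris-HCl pH 7.5, 60 min at 25 °C. Nonspecific binding with 10 µM naloxone. Filters pre-soaked in 0.1% polyethylenimine; bound label counted.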

[2] = target: Kappa-type opioid receptor (Cavia porcellus) (UniProt P41144); assay: Ratio of binding affinity of Opioid receptor kappa 1 to Opioid receptor mu 1 to Opioid receptor delta 1; kappa:mu:delta = 4:3:1
Mu-type opioid receptor = Mu-type opioid receptor (Cavia porcellus, UniProt P97266); assay: Binding affinity towards Opioid receptor mu 1 from guinea pig brain using [3H]DAMGO as radioligand
[3] = target: Kappa-type opioid receptor (Cavia porcellus) (UniProt P41144); assay: Ratio of binding affinity of Opioid receptor kappa 1 to Opioid receptor mu 1 to Opioid receptor delta 1; kappa:mu:delta = 36:14:1
[4] = target: Kappa-type opioid receptor (Cavia porcellus) (UniProt P41144); assay: Ratio of binding affinity of Opioid receptor kappa 1 to Opioid receptor mu 1 to Opioid receptor delta 1; kappa:mu:delta = 45:12:1
[5] = target: Kappa-type opioid receptor (Cavia porcellus) (UniProt P41144); assay: Ratio of binding affinity of Opioid receptor kappa 1 to Opioid receptor mu 1 to Opioid receptor delta 1; kappa:mu:delta = 5:3:1
[6] = target: Kappa-type opioid receptor (Cavia porcellus) (UniProt P41144); assay: Ratio of binding affinity of Opioid receptor kappa 1 to Opioid receptor mu 1 to Opioid receptor delta 1; kappa:mu:delta = 13:10:1
[7] = Binding affinity towards Opioid receptor delta 1 from guinea pig brain using [3H]naltrindole as radioligand

Sequence of Mu-type opioid receptor (P97266 whole entry): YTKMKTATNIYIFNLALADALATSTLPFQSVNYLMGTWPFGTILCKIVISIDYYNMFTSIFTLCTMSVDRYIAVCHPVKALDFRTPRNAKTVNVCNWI
Sequence of Kappa-type opioid receptor (P41144 whole entry): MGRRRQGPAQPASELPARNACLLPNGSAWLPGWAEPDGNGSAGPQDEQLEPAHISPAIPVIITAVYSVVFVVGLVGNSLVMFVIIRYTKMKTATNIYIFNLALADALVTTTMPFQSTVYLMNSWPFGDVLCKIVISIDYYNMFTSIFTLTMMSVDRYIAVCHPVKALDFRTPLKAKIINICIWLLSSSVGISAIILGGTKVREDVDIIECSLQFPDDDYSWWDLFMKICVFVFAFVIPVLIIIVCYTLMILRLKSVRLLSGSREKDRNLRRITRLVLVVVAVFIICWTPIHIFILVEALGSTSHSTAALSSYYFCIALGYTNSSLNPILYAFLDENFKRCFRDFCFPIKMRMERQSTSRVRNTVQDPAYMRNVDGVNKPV
Sequence of Kappa-type opioid receptor (Cavia porcellus) (P41144 whole entry): as above

Row | Compound | Ki [1] | Ratio [2] | Ki (Mu-type opioid receptor) | Ratio [3] | Ratio [4] | Ratio [5] | Ratio [6] | Ki [7]
1 | C[C@H]1C2Cc3ccc(Nc4ccc(C(C)(C)C)cc4)cc3[C@@]1(C)CCN2CC1CC1 | 14 nM | 4 | 18 nM | – | – | – | – | –
2 | C[C@H]1C2Cc3cc4cc[nH]c4cc3[C@@]1(C)CCN2CC1CC1 | 7 nM | – | 18 nM | 36 | – | – | – | –
3 | COc1ccccc1Nc1ccc2c(c1)[C@@]1(C)CCN(CC3CC3)C(C2)[C@@H]1C | 2.2 nM | – | 8.5 nM | – | 45 | – | – | –
4 | C[C@H]1C2Cc3ccc(Nc4ccc(Cl)c(Cl)c4)cc3[C@@]1(C)CCN2CC1CC1 | 5.7 nM | – | 8.4 nM | – | – | 5 | – | –
5 | C[C@H]1C2Cc3ccc(N(C)Cc4ccccc4)cc3[C@@]1(C)CCN2CC1CC1 | – | – | – | – | – | – | 13 | 570 nM

— ChEMBL document CHEMBL1145777 (J Med Chem, 2003)
